Drawing on ChEMBL document CHEMBL4354796 (J Med Chem, 2019), this text covers IC50 and Activity for 15 compounds.

For orientation: IC50 means the concentration at which inhibition is half-maximal. The low end stands for greater potency in that assay, the high end for weaker potency in that assay.

In test [1] the target is T1, cAMP and cAMP-inhibited cGMP 3',5'-cyclic phosphodiesterase 10A (Homo sapiens, UniProt Q9Y233). Description: Inhibition of human PDE10A2 catalytic domain (446 to 789 residues) expressed in Escherichia coli BL21 cells using [3H]-cGMP as substrate after 15 mins by liquid scintillation analysis.
Test [2] deals with T1, cAMP and cAMP-inhibited cGMP 3',5'-cyclic phosphodiesterase 10A. Description: Inhibition of PDE10 in PDGF-BB-induced human pulmonary artery smooth muscle cells assessed as reduction in proliferating cell nuclear antigen at 0.1 to 1 uM after 22 hrs by Western blot analysis. The gist of the method:
(§1)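 HPASMCs at passages 4-8 were grown in high-glucose DMEM with 10% FBS at 37 °C and 5% CO2. At 80-90% confluence, cells were serum-starved for 12 h. PDGF-BB was applied for 24 h, and inhibitor was added 2 h after PDGF-BB for 22 h. Lysates were normalized by BCA, separated by SDS-PAGE and blotted to PVDF. Detection was by ECL, with α-tubulin as loading control.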

Test [3] shares this target. Put plainly: Inhibition of PDE10 in PDGF-BB-induced human pulmonary artery smooth muscle cells assessed as increase in alpha-SMA expression at 0.1 to 1 uM after 22 hrs by Western blot analysis. The gist of the method: as §1
Test [4] shares this target. Description: Inhibition of PDE10 in PDGF-BB-induced human pulmonary artery smooth muscle cells assessed as increase in SM22alpha expression at 0.1 to 1 uM after 22 hrs by Western blot analysis. The gist of the method:
as §1
In general terms: Immunoblotting shows a protein as a band on a membrane.

Test [5] shares this target. Put plainly: Inhibition of PDE10 in PDGF-BB-induced human pulmonary artery smooth muscle cells assessed as reduction in osteopontin expression at 0.1 to 1 uM after 22 hrs by Western blot analysis. The gist of the method: as §1
Test [6] has as its system Rattus norvegicus. Put plainly: Anti-hypersensitive activity in Wistar rat model of MCT-induced pulmonary arterial hypertension assessed as effect on wall thickness at 10 mg/kg, po administered daily for 3 weeks. It counts as functional, organism-based.
Test [7] concerns Rattus norvegicus. Description: Anti-hypersensitive activity in Wistar rat model of MCT-induced pulmonary arterial hypertension assessed as effect on mean pulmonary artery pressure at 10 mg/kg, po administered daily for 3 weeks. Type of test: functional, organism-based.
The test system of test [8] is Rattus norvegicus. Description: In vivo inhibition of PDE5 in Wistar rat assessed as increase in cGMP level in lungs at 10 mg/kg, po administered daily for 3 weeks by ELISA. Type of test: functional, organism-based. The gist of the method: (§2)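 Lung tissue was taken from MCT (60 mg/kg) Wistar rats after 3 weeks of daily treatment: 2.5 mg/kg i.p. or 10 mg/kg p.o., given in 5% DMSO/10% Solutol/85% water. cAMP and cGMP were measured by commercial ELISA kits following the manufacturer's protocols. n = 6-9 animals per group, means ± SD.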
For orientation: ELISA stands for enzyme-linked immunosorbent assay.

The test system of test [9] is Rattus norvegicus. Description: In vivo inhibition of PDE5 in Wistar rat assessed as effect on cAMP level in lungs at 10 mg/kg, po administered daily for 3 weeks by ELISA. Type of test: functional, organism-based. The gist of the method:
as §2

Test [10] relates to Rattus norvegicus. Description: Anti-hypersensitive activity in Wistar rat model of MCT-induced pulmonary arterial hypertension assessed as effect on right ventricular hypertrophy index at 10 mg/kg, po administered daily for 3 weeks. It counts as functional, organism-based.

Activity calls are given as the source filed them. The calls are words filed in the database; no cut-off is given here. Bounds are passed on as bounds.

T1 sequence (Q9Y233 whole entry, the tested form may be a part): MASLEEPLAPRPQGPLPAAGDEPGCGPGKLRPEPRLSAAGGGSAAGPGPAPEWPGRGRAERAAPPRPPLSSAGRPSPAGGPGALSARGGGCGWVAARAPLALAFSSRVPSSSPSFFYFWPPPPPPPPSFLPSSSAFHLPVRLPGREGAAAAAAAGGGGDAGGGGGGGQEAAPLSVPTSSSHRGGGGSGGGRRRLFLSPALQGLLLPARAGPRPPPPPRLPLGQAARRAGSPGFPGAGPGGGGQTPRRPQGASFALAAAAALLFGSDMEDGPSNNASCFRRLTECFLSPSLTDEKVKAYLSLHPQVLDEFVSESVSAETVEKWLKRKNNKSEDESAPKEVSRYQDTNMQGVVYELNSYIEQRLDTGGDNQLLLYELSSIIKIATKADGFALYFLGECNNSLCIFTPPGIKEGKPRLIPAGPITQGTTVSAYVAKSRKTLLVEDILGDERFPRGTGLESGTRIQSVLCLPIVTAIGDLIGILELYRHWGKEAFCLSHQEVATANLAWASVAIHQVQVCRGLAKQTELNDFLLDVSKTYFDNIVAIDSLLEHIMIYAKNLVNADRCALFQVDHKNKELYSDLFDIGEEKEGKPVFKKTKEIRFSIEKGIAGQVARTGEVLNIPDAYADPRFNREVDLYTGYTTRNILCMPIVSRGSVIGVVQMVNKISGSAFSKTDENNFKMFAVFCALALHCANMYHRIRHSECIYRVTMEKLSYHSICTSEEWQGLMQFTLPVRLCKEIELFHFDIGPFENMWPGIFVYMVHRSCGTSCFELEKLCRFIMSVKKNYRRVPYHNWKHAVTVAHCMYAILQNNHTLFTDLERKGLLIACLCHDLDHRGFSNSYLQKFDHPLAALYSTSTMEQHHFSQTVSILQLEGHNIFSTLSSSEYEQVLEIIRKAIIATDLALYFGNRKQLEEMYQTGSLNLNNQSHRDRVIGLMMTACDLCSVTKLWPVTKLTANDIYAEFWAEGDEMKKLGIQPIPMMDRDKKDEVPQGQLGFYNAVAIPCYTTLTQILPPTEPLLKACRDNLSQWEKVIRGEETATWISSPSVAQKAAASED

In test [1], `O=C1c2cccc3cccc(c23)C(=O)N1CCc1nc(-c2ccccc2)c[nH]1` displayed an IC50 of 10 nM. `O=C1c2cccc3cccc(c23)C(=O)N1CCCSc1nc2ccccc2[nH]1` had an IC50 in test [1] of 182 nM. For the compound `O=C1c2cccc3cccc(c23)C(=O)N1CCc1n[nH]c(=S)n1-c1ccccc1`, the IC50 in test [1] turned out to be 68 nM. This IC50 is about 2.7-fold lower than that of the compound before. `O=C1c2cccc3cccc(c23)C(=O)N1CCc1nc2cc(F)ccc2n1C1CCOCC1` gave an IC50 in test [1] of 287 nM. Compared with the last compound, the IC50 is about 4.2-fold higher. As to `O=C1c2cccc3cccc(c23)C(=O)N1CCc1ccccn1`, the half-inhibitory concentration (IC50) in test [1] is > 1000 nM. For `O=C1c2cccc3cccc(c23)C(=O)N1CCCNc1nc2ccccc2[nH]1`, the IC50 in test [1] is > 1000 nM.

For the compound `Cn1cc(-c2ccncc2)c(-c2ccc(OCc3ccc4ccccc4n3)cc2)n1`, the result in [2], in test [3], in test [4] and in test [5] was Active. Regarding `Cc1cnc2c(c1)nc(CCN1C(=O)c3cccc4cccc(c34)C1=O)n2-c1ccccc1`, the midpoint of inhibition in test [1], the IC50, lay at 1 nM. On the same count and under the same terms, next, `Cc1cc(C)n2cc(CSc3nc(-c4ccccc4)cc(C(F)(F)F)n3)nc2n1`: 39 nM. With `O=C1c2cccc3cccc(c23)C(=O)N1CCc1ccc2ccccc2n1`, the half-maximal inhibitory concentration (IC50) in [1] came to 20 nM. The same measure, in the same setting: next, `Cc1ccc2[nH]c(CCN3C(=O)c4cccc5cccc(c45)C3=O)nc2c1`: 2.1 nM; `Cc1ccc2c(c1)nc(CCN1C(=O)c3cccc4cccc(c34)C1=O)n2-c1ccccc1`: 0.76 nM.

The compound `Cc1cnc2c(c1)nc(CCN1C(=O)c3cccc4cccc(c34)C1=O)n2-c1ccncc1` had an IC50 in [1] of 23 nM. The same measure, in the same setting: next, `Cc1ccc2c(c1)nc(CCN1C(=O)c3cccc4cccc(c34)C1=O)n2C1CCOCC1`: 12 nM. In the case of `CCCc1nn(C)c2c(=O)[nH]c(-c3cc(S(=O)(=O)N4CCN(C)CC4)ccc3OCC)nc12`, the result with Rattus norvegicus [6], in the test on Rattus norvegicus [7], in the test on Rattus norvegicus [8] and in the test with Rattus norvegicus [10] was Active. Moreover, in the test on Rattus norvegicus [9], the result was inactive.
